Data: ChEMBL document CHEMBL1150378, “Synthesis and in vitro antiprotozoal activities of water-soluble, inexpensive 3,7-bis(dialkylamino)phenoxazin-5-ium derivatives” (J Med Chem, 2008)
pIC50: −log10 of the molar value.

Legend:
Plasmodium falciparum = experiment: Antiplasmodial activity against chloroquine and pyrimethamine-resistant Plasmodium falciparum K1; format: functional, organism-based
Outline: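 Compounds were prepared as 10 mg/mL DMSO stocks, diluted in serum-free medium, then brought to test concentrations in complete medium without hypoxanthine. DMSO was at most 1% in the top-concentration wells. IC50 values come from two replicate experiments, with chloroquine as the reference standard. Rat L6 myoblast IC50 served for the selectivity index.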

[1] = Selectivity index, Ratio of IC50 for rat L6 cells to IC50 for Plasmodium falciparum K1; format: functional
Outline: (§1)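 Selectivity index is the L6 myoblast cytotoxicity IC50 divided by the IC50 against the respective parasite. Both IC50 values come from two replicate experiments, with compounds diluted from 10 mg/mL DMSO stocks and final DMSO at most 1%.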

Trypanosoma cruzi = experiment: Antitrypanosomal activity against Trypanosoma cruzi Tulahuen C2C4; format: functional, organism-based
Outline: (§2)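 Test compounds were made up as 10 mg/mL stocks in 100% DMSO, warmed or sonicated to dissolve, then diluted in serum-free medium and brought to working concentration in complete medium without hypoxanthine. DMSO was at most 1% in the top-concentration wells. IC50 was determined by previously described methods, with values from two replicate experiments. Reference drugs were chloroquine, melarsoprol, benznidazole, miltefosine and podophyllotoxin (L6).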

[2] = Selectivity index, Ratio of IC50 for rat L6 cells to IC50 for Trypanosoma cruzi Tulahuen C2C4; format: functional; outline: as §1
[3] = system: Trypanosoma brucei rhodesiense; experiment: Antitrypanosomal activity against Trypanosoma brucei rhodesiense STIB900; format: functional, organism-based; outline: as §2
[4] = Selectivity index, Ratio of IC50 for rat L6 cells to IC50 for Trypanosoma brucei rhodesiense STIB900; format: functional; outline: as §1
Leishmania donovani = experiment: Antileishmanial activity against Leishmania donovani MHOM-ET-67/L82 axenic amastigotes; format: functional, organism-based; outline: as §2
[5] = Selectivity index, Ratio of IC50 for rat L6 cells to IC50 for Leishmania donovani MHOM-ET-67/L82 axenic amastigotes; format: functional; outline: as §1
L6 = experiment: Cytotoxicity against rat L6 cells; format: cell-based; outline: as §2

| Structure (SMILES) | pIC50 (Plasmodium falciparum) | Ratio IC50 [1] | pIC50 (Trypanosoma cruzi) | Ratio IC50 [2] | pIC50 [3] | Ratio IC50 [4] | pIC50 (Leishmania donovani) | Ratio IC50 [5] | pIC50 (L6) |
| --- | --- | --- | --- | --- | --- | --- | --- | --- | --- |
| CCN(CC)c1ccc2nc3ccc(N(CC)CC)cc3[o+]c2c1.[Cl-] | 8.52 | 2410 | 7.44 | 185.4 | 6.64 | 29.4 | 6.67 | 31.3 | 5.17 |
| CCN(CC)c1ccc2nc3ccc(N4CCOCC4)cc3[o+]c2c1.[Cl-] | 7.54 | 1363.6 | 5.53 | 13.6 | 5.39 | 9.9 | 4.79 | 2.5 | 4.40 |
| CCCN(CCC)c1ccc2nc3ccc(N4CCOCC4)cc3[o+]c2c1.[Cl-] | 8.30 | 3883 | 6.39 | 47.6 | 6.06 | 22.2 | 6.12 | 25.6 | 4.71 |
| CN(C)c1ccc2nc3ccc(N4CCSCC4)cc3[o+]c2c1.[Cl-] | 8.22 | 4022.5 | 6.22 | 36.6 | 5.26 | 4.1 | 4.84 | 1.5 | 4.65 |
| CCN(CC)c1ccc2nc3ccc(N4CCSCC4)cc3[o+]c2c1.[Cl-] | 8.10 | 2822 | 6.81 | 141.1 | 5.79 | 13.5 | 6.00 | 21.6 | 4.66 |
| CCCN(CCC)c1ccc2nc3ccc(N4CCSCC4)cc3[o+]c2c1.[Cl-] | 8.15 | 976.7 | 6.79 | 43.1 | 5.82 | 4.6 | 5.93 | 6 | 5.15 |
| [Cl-].c1cc2nc3ccc(N4CCCCC4)cc3[o+]c2cc1N1CCCCC1 | 8.30 | 1050 | 7.09 | 67.7 | 6.81 | 35.6 | 5.94 | 4.8 | 5.26 |
| CN(C)c1ccc2nc3ccc(N4CCCCC4)cc3[o+]c2c1.[Cl-] | 8.52 | 7740 | 6.76 | 129 | 6.07 | 26.7 | 5.78 | 13.6 | 4.65 |
| CCN(CC)c1ccc2nc3ccc(N4CCCCC4)cc3[o+]c2c1.[Cl-] | 8.52 | 2390 | 7.32 | 132.8 | 6.61 | 26.3 | 5.84 | 4.5 | 5.19 |
| CCCN(CCC)c1ccc2nc3ccc(N4CCCCC4)cc3[o+]c2c1.[Cl-] | 8.10 | 105.3 | 7.64 | 35.1 | 6.62 | 3.3 | 7.01 | 8.1 | 6.10 |
| CCCCN(CCCC)c1ccc2nc3ccc(N4CCCCC4)cc3[o+]c2c1.[Cl-] | 8.15 | 12.3 | 7.24 | 1.5 | 6.57 | 0.3 | 8.70 | 37 | 7.05 |
| CCCCCCN(CCCCCC)c1ccc2nc3ccc(N4CCCCC4)cc3[o+]c2c1.[Cl-] | 8.40 | 48 | 7.68 | 9.6 | 7.85 | 13.7 | 7.85 | 13.7 | 6.70 |
| [Cl-].c1cc2nc3ccc(N4CCCC4)cc3[o+]c2cc1N1CCCC1 | 8.52 | 1400 | 6.92 | 32.6 | 6.80 | 24.6 | 7.43 | 107.7 | 5.41 |
| CCCN(CCC)c1ccc2nc3ccc(N(CCC)CCC)cc3[o+]c2c1.[Cl-] | 8.70 | 165 | 7.77 | 23.6 | 7.64 | 17.4 | 8.70 | 165 | 6.40 |
| [Cl-].c1cc2nc3ccc(N4CCOCC4)cc3[o+]c2cc1N1CCOCC1 | 6.37 | 66.5 | 5.15 | 4 | 5.06 | 3.3 | 5.29 | 5.5 | 4.54 |
| CCN(CC)c1ccc2nc3ccc(N4CCCC4)cc3[o+]c2c1.[Cl-] | 8.22 | 1390 | 7.25 | 139 | 6.77 | 46.3 | 6.18 | 11.9 | 5.11 |
| CCCN(CCC)c1ccc2nc3ccc(N4CCCC4)cc3[o+]c2c1.[Cl-] | 8.52 | 355 | 7.44 | 25.4 | 7.80 | 59.2 | 7.80 | 59.2 | 6.04 |
| CN(C)c1ccc2nc3ccc(N4CCCC4)cc3[o+]c2c1.[Cl-] | 8.22 | 2166.5 | 6.59 | 51 | 7.04 | 144.4 | 5.77 | 7.7 | 4.88 |
| CN(C)c1ccc2nc3ccc(N4CCOCC4)cc3[o+]c2c1.[Cl-] | 7.64 | 2153.9 | 5.30 | 9.8 | 5.59 | 19.2 | 5.98 | 47.2 | 4.30 |
| CCCCCN(CCCCC)c1ccc2nc3ccc(N4CCCCC4)cc3[o+]c2c1.[Cl-] | 8.70 | 63 | 7.82 | 9 | 7.66 | 6.3 | 8.70 | 63 | 6.85 |
| O=C(Cn1ccnc1[N+](=O)[O-])NCc1ccccc1 [BENZNIDAZOLE] |  |  | 6.06 |  |  |  |  |  |  |
| CCCCCCCCCCCCCCCCOP(=O)([O-])OCC[N+](C)(C)C [MILTEFOSINE] |  |  |  |  |  |  | 6.55 |  |  |
| COc1cc([C@@H]2c3cc4c(cc3[C@H](O)[C@H]3COC(=O)[C@H]23)OCO4)cc(OC)c1OC [PODOFILOX] |  |  |  |  |  |  |  |  | 7.70 |
